Source: PubChem
A selection: hits, their analogues and other compounds. The true share with any hit is near 1.9%.
Hsp70 activator: Hsp70 transcriptional activation, primary screen. HeLa Hsp70 promoter luciferase reporter, luminescence; scaled: vehicle 0, proteasome-inhibitor control 100%. activation, % at 10 µM. actives 0.04% (n = 200,000);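 active = activation above the mean across all tested compounds plus 3 SD, cutoff set per campaign, cut at about 5.5% in these data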
Rad51 HR inh: blocks human Rad51 in homologous recombination. Q06609. hRad51 DNA strand exchange, fluorescence dequenching. inhibition, % at 10 µM. actives 0.085% (n = 200,000). AID 1385;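 active = inhibition above 40% at the single screening dose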
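material = hRad51 filaments on single-stranded DNA | timing = filaments 15 min 37 °C, then compound 30 min | signal = FRET fluorescence dequenching, excitation 485 nm, emission 520 nm | benchmarks = control wells and blank wells on each plate | evaluation = percent inhibition relative to plate controls and blanks | compound = 10 µM final, single point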
HIF activator: HIF pathway transcriptional activation | U2OS HRE-luciferase reporter, luminescence; normalized: DMSO 0%, desferrioxamine 100% | activation, % at 7.5 µM (by protocol) | actives 0.32% (n = 300,000) | AID 1910;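 active = mean activation of at least 10% of the iron chelator positive control signal, with at least half of replicates also reaching 10%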
FXN GAA850 act: activators of GAA850 frataxin (FXN) promoter | activation, % at 6 µM | actives 0.56% (n = 360,000) | HEK293 lucGAA850 FXN promoter luciferase reporter, 24 h; percent of 10 µM SAHA response | AID 540364;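 active = activation above the average of all compounds screened plus 3 SD, cutoff fixed separately per campaign, cut at about 7.5% in these data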
H9c2 TAG inh: inhibitors of triacylglycerol accumulation | H9c2 cells, Nile Red lipid (TAG) fluorescence; cells loaded with 200 µM oleic acid | inhibition, % at 12.5 µM | actives 0.66% (n = 230,000) | AID 651582;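 active = pattern-corrected inhibition of lipid staining of at least 50% with the nuclear-stain viability signal not falling by more than 50%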
ABHD5-PLIN5 inh: blocks binding of human ABHD5 to perilipin-5. Split G. princeps luciferase complementation, luminescence, 4 h. inhibition, % at 4 µM. actives 0.78% (n = 360,000). AID 602281;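 active = inhibition above the mean inhibition across every tested compound plus 3 SD, cut at about 22% in these data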
ABHD5-PLIN5 conf: ABHD5-PLIN5 interaction inhibition, confirmed; shares compounds with ABHD5-PLIN5 inh; biochemical ABHD5-PLIN5 interaction, luminescence; inhibition, % at 4 µM; actives 67% (n = 2,200); in the data active = inhibition above about 23%
HNF4 counter: active in HNF4 split-luciferase counter-screen for ABHD5-PLIN5 inhibitors; shares compounds with ABHD5-PLIN5 inh; HNF4 dimerization, luminescence, biochemical; inhibition, % at 4 µM; actives 77% (n = 2,200);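 active = mean inhibition across replicate wells exceeding the computed hit threshold, cut at about 13% in these data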;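 also: light from luciferase halves that rejoin when HNF4 fusion proteins dimerize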
Target sequence (P41235 whole entry, looked up, the tested form may be a part): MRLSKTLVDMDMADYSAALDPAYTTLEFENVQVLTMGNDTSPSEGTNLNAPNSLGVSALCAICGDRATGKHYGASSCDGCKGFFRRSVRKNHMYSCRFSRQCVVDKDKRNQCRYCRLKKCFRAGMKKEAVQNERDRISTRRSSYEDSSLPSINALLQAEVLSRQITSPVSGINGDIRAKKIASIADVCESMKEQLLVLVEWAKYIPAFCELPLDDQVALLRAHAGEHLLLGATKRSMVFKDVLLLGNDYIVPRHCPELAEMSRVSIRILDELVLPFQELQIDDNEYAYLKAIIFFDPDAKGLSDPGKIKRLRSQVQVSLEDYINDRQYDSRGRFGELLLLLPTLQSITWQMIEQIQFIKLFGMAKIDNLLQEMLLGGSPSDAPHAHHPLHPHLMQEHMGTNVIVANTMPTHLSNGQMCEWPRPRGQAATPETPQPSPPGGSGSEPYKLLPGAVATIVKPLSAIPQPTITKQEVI
Hits are given with their value; 0 = inactive; - = not tested or not shown.

SMILES	Hsp70 activator	Rad51 HR inh	HIF activator	FXN GAA850 act	H9c2 TAG inh	ABHD5-PLIN5 inh	ABHD5-PLIN5 conf	HNF4 counter
O=C1C(=O)c2c(C(=O)c3ccccc3)coc2-c2ccccc21	0	0	0	0	-	69.1	85.1	44.9
CNC(=S)NC(CC(=O)OC)c1ccc2c(c1)OCO2 (stereo unspecified)	0	0	0	0	0	0	-	-
CCc1ccc2c(c1)C1(NN=C(c3ccc(C)cc3)S1)C(=O)N2 (stereo unspecified)	0	0	0	0	0	0	-	-
O=C(CN1C(=O)C2CCCCC2C1=O)Nc1nc2ccc(F)cc2s1 (stereo unspecified)	-	-	0	0	0	0	-	-
CCSc1nncn1/N=C/c1ccc(OC)c(OC)c1	0	0	0	0	0	0	-	-
CCN1CCN(Cc2ccc(NC(=O)c3ccc(C)c(NC(=O)c4nccn4C)c3)cc2C(F)(F)F)CC1	-	0	0	0	0	0	-	-
Cc1cnc(C(=O)OCc2nc3ccccc3o2)cn1	-	-	-	0	0	0	-	-
Cc1ccc2c(CC(=O)N3CCN(S(=O)(=O)c4ccc5c(c4)OCCO5)CC3)coc2c1	0	0	0	0	0	27	57	-
COc1cc(/C=C2/C(=O)CNC2=O)ccc1O	0	0	0	0	-	0	-	-
CC(=O)Nc1ccc(S(=O)(=O)N2c3ccc(F)cc3CCC2C)cc1 (stereo unspecified)	-	-	0	0	0	27.0	45.9	0
CC(C)(C)c1ccc(Oc2ccc(NC(=O)c3cccs3)cn2)cc1	-	0	0	0	0	0	-	-
C#CCOCCOCCOCCNc1nc(N2CCOCC2)nc(N2CCN(C(=O)CCCCCCCCCCNC(=O)[C@H]([C@@H](C)CC)n3cc(CCCCN=C(N)N)nn3)CC2)n1	-	-	-	0	0	34	0	0
COc1cc(CNC(C)(C)CO)cc(Br)c1OCc1ccc(Cl)cc1Cl	0	0	0	0	0	34	0	0
O=C(NC1CCCCC1)C(c1ccccc1F)n1c(=O)c(-c2ccco2)nc2ccccc21 (stereo unspecified)	-	-	-	-	-	72	85	31
CCCCn1nnnc1C1(C)CCC(=O)N1CCCn1ccnc1 (stereo unspecified)	-	-	-	-	-	58.6	46.5	46.0
CC(=O)C1=C(S(=O)(=O)c2ccc(C)cc2)CS(=O)(=O)C1	0	0	0	0	0	29.0	98.8	110.5
COc1cc(O)c(C(=O)/C=C/c2ccccc2)c(OC)c1	-	0	0	0	-	27	50	44
CC1CN(C(=O)COC(=O)/C=C/c2ccccc2)CC(C)O1 (stereo unspecified)	-	-	-	0	0	0	-	-
Cn1nc(C(=O)Nc2ccc(S(=O)(=O)Nc3ncccn3)cc2)ccc1=O	-	0	0	0	0	0	-	-
COc1cc(/C=N/NC(=O)c2ccc(CN(C)S(=O)(=O)c3ccc(C)cc3)cc2)ccc1O	0	0	0	0	0	0	-	-
CCCCC(=O)NC(c1ccc(OC)cc1)c1ccc2cccnc2c1O (stereo unspecified)	-	-	-	0	0	0	-	-
C=C(NC(=O)C(=C)NC(=O)c1csc(C2=NC3c4csc(n4)C4NC(=O)c5csc(n5)C(C(C)(O)C(C)O)NC(=O)C5CSC(=N5)/C(=C/C)NC(=O)C(C(C)O)NC(=O)c5csc(n5)C3(CC2)NC(=O)C(C)NC(=O)C(=C)NC(=O)C(=C)NC(=O)C(C(C)C)NC2C=Cc3c(C(C)O)cc(nc3C2O)C(=O)OC4C)n1)C(N)=O (stereo unspecified)	-	-	-	0	0	28.4	65.6	0
COc1ccc(NC(=O)CN(C)C(=O)Cc2ccc(S(=O)(=O)N3CCOCC3)s2)cc1	-	-	0	0	0	0	-	-
O=C(O)/C=C/c1cccnc1	-	0	0	0	0	0	-	-
Cc1cc(N2CCCC2)c(F)cc1/C=C\[N+](=O)[O-]	0	0	0	0	0	47	97	95
SMILES	Hsp70 activator	Rad51 HR inh	HIF activator	FXN GAA850 act	H9c2 TAG inh	ABHD5-PLIN5 inh	ABHD5-PLIN5 conf	HNF4 counter
Cc1cc(C)c2nc(NNC(=O)c3ccc(S(=O)(=O)N4CCCC(C)C4)cc3)sc2c1 (stereo unspecified)	0	-	26	0	0	23	59	-
Cc1cc(C)c2nc(N(CCCN(C)C)C(=O)c3ccc4c(c3)OCCO4)sc2c1	-	-	0	0	0	27	0	0
NNc1nc2c(-c3ccc(F)cc3)nnn2c2ccccc12	0	0	0	0	0	0	-	-
Cn1c(CCN2CCCC2)nc2cc(NS(=O)(=O)c3ccc(Cl)cc3)ccc21	-	-	0	0	-	27.2	0	16.3
CC(=O)/C=C/c1ccccc1O	0	0	0	0	0	0	-	-
CCOc1cccc(=O)c2c(C)n(Cc3ccco3)c(C)c12	0	0	0	0	-	24	29	55
Cc1cc(C)c2c(=O)n(CC(=O)N3CCC(N4CCCCC4)CC3)sc2n1	0	0	0	0	0	34.1	33.0	98.4
CC(=O)N(c1ccc2oc(=O)sc2c1)S(=O)(=O)c1cccc2cccnc12	-	-	0	0	-	24.8	0	0
O=C(/C=C/c1ccccc1)c1cc(Br)ccc(=O)c1O	0	0	0	0	-	44	76	68
CC(/C=C/c1cccc([N+](=O)[O-])c1)=N/NC(=O)c1cccnc1	0	0	0	0	0	29	0	16
Cc1ccc([C@H]2N[C@]3(CCCN(Cc4ccc(Cl)cc4)C3=O)[C@H]3C(=O)N(Cc4ccccc4)C(=O)[C@@H]23)cc1	-	-	-	0	0	0	-	-
CC(=O)N1CCc2c(sc(NC(=O)CCS(=O)(=O)c3ccccc3)c2C(N)=O)C1	-	-	0	0	0	0	-	-
O=C(/C=C/c1ccc2c(c1)OCO2)c1cccnc1	-	-	0	0	-	28	63	54
COc1cccc(N2CCN(C(=O)c3ccc(Cl)c(NC4=NC5CS(=O)(=O)CC5S4)c3)CC2)c1 (stereo unspecified)	-	-	0	0	-	0	-	-
CCOC(=O)C1C(=O)NC(SC)=C(C#N)C1c1ccccc1F (stereo unspecified)	0	0	0	0	-	0	-	-
O=c1ccc2ccccc2c2ccccc12	-	-	-	-	-	87.2	97.1	103.5
O=C(/C=C/c1ccccn1)c1cc(Cl)cc(Cl)c1O	-	0	0	0	0	23	45	31
Cc1ccccc1-n1ccnc1SCC(=O)NC1CCCC1	-	-	0	0	-	0	-	-
C#CCN(C[C@@H]1[C@@H](OC(=O)NCc2ccccc2F)[C@@H](OC(=O)NCc2ccccc2F)Cn2c(=O)ccc(=O)n21)S(=O)(=O)c1ccc(C)cc1	-	-	-	0	69	40	58	27
Cc1ccc(-n2c(SCC(=O)c3c(N)n(C4CC4)c(=O)[nH]c3=O)nnc2N2CCOCC2)cc1	-	-	-	0	0	0	-	-
O=C(C[C@@H]1C=C[C@@H](NC(=O)C2CC2)[C@@H](CO)O1)NCc1ccccc1Cl	-	-	-	-	-	0	-	-
CCCCCCCCOC(=O)c1cc([N+](=O)[O-])c(Sc2ncnc3nc[nH]c23)c([N+](=O)[O-])c1	-	-	-	0	0	28.1	99.0	89.9
Cc1ccc(S(=O)(=O)N2CCN(C(=O)c3ccc(N4CCC(C)CC4)c([N+](=O)[O-])c3)CC2)cc1	-	-	-	0	0	0	-	-
O=C(/C=C/c1ccc[nH]1)c1ccc(F)cc1	0	0	0	0	-	0	-	-
O=C(O)c1cc(-c2ccc(-c3ccc(F)cc3)o2)nc2ccccc12	-	-	0	0	-	31	0	61
O=C(CCl)N1N=C(c2ccco2)CC1c1cccs1 (stereo unspecified)	0	0	0	0	-	24	30	20
COc1cc(/C=C/C(=O)c2ccc(Cl)s2)cc(OC)c1O	0	0	0	0	-	38.1	74.3	38.0
Cc1ccc(S(=O)(=O)n2cccc2/C=C/[N+](=O)[O-])cc1	-	-	-	0	0	46	101	102
